In brackets after ≈: the same amount, converted by molar mass. Activity calls are given as the source filed them. No cut-off for these calls is given here.
Assays:
Aspergillus fumigatus [1] = experiment: Antifungal activity against Aspergillus fumigatus ATCC 90906 at 20 ug/ml; format: functional, organism-based
Cryptococcus neoformans [2] = experiment: Antifungal activity against Cryptococcus neoformans ATCC 90113 at 20 ug/ml; format: functional, organism-based
Candida albicans [3] = experiment: Antifungal activity against Candida albicans ATCC 90028 at 20 ug/ml; format: functional, organism-based
Vero = experiment: Cytotoxicity against african green monkey Vero cells; format: cell-based; details: Chlorocebus sabaeus
Candida albicans [4] = experiment: Antifungal activity against Candida albicans ATCC 90028; format: functional
Summary of the method: (§1)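 Read-outs were MIC and MFC, in μg/mL. MFC is the lowest concentration that kills the fungus.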

[5] = Selectivity index of IC50 for african green monkey Vero cells to MFC for Cryptococcus neoformans ATCC 90113; format: toxicity, cell-based; details: read-out: Selectivity Index
Summary of the method: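 The index is the Vero cell cytotoxicity IC50 divided by the MFC against C. neoformans.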

Aspergillus fumigatus [6] = experiment: Antifungal activity against Aspergillus fumigatus ATCC 90906; format: functional; summary of the method: as §1
Cryptococcus neoformans [7] = experiment: Antifungal activity against Cryptococcus neoformans ATCC 90113; format: functional; summary of the method: as §1
[8] = test system: Cryptococcus bacillisporus; experiment: Antifungal activity against fluconazole-resistant Cryptococcus gattii ATCC 32609; format: functional
Candida parapsilosis [9] = experiment: Antifungal activity against Candida parapsilosis ATCC 22019; format: functional; details: Lodderomyces parapsilosis
Candida albicans [10] = experiment: Antifungal activity against fluconazole-resistant Candida albicans isolate 1 isolated from AIDS patient; format: functional
Aspergillus fumigatus [11] = experiment: Antifungal activity against Aspergillus fumigatus ATCC 204305 at 160 ug/ml; format: functional, organism-based
Candida albicans [12] = experiment: Antifungal activity against Candida albicans ATCC 32354; format: functional
Candida albicans [13] = experiment: Antifungal activity against fluconazole-resistant Candida albicans isolate 17 isolated from AIDS patient at 160 ug/ml; format: functional, organism-based
Nakaseomyces glabratus [14] = experiment: Antifungal activity against intrinsically fluconazole-resistant Candida glabrata ATCC 90030 at 160 ug/ml; format: functional, organism-based
Pichia kudriavzevii = experiment: Antifungal activity against intrinsically fluconazole-resistant Candida krusei ATCC 6258; format: functional
Candida albicans [15] = experiment: Antifungal activity against amphotericin-B-resistant Candida albicans ATCC 200955; format: functional
Aspergillus flavus [16] = experiment: Antifungal activity against Aspergillus flavus ATCC 204304 at 160 ug/ml; format: functional, organism-based
Aspergillus fumigatus [17] = experiment: Antifungal activity against Aspergillus fumigatus ATCC 90906 at 160 ug/ml; format: functional, organism-based
Cryptococcus neoformans [18] = experiment: Antifungal activity against Cryptococcus neoformans ATCC 66031; format: functional
Candida albicans [19] = experiment: Antifungal activity against Candida albicans ATCC 60193 at 160 ug/ml; format: functional, organism-based
Candida tropicalis [20] = experiment: Antifungal activity against Candida tropicalis ATCC 750; format: functional
Aspergillus niger [21] = experiment: Antifungal activity against Aspergillus niger ATCC 16404 at 160 ug/ml; format: functional, organism-based
Candida albicans [22] = experiment: Antifungal activity against Candida albicans ATCC 60193; format: functional
Candida parapsilosis [23] = experiment: Antifungal activity against Candida parapsilosis ATCC 22019 at 160 ug/ml; format: functional, organism-based
Aspergillus fumigatus [24] = experiment: Antifungal activity against Aspergillus fumigatus ATCC 13073 at 160 ug/ml; format: functional, organism-based
Candida albicans [25] = experiment: Antifungal activity against Candida albicans ATCC 14053; format: functional; summary of the method: as §1
Candida tropicalis [26] = experiment: Antifungal activity against Candida tropicalis ATCC 750 at 160 ug/ml; format: functional, organism-based
Candida albicans [27] = experiment: Antifungal activity against fluconazole-resistant Candida albicans isolate 1 isolated from AIDS patient at 160 ug/ml; format: functional, organism-based
Candida albicans [28] = experiment: Antifungal activity against Candida albicans ATCC 32354 at 160 ug/ml; format: functional, organism-based
Candida albicans [29] = experiment: Antifungal activity against amphotericin-B-resistant Candida albicans ATCC 200955 at 160 ug/ml; format: functional, organism-based
Nakaseomyces glabratus [30] = experiment: Antifungal activity against intrinsically fluconazole-resistant Candida glabrata ATCC 90030; format: functional
Candida albicans [31] = experiment: Antifungal activity against Candida albicans ATCC 90028 at 160 ug/ml; format: functional, organism-based
Candida albicans [32] = experiment: Antifungal activity against Candida albicans ATCC 14053 at 160 ug/ml; format: functional, organism-based
Aspergillus fumigatus [33] = experiment: Antifungal activity against Aspergillus fumigatus ATCC 204305; format: functional
Candida albicans [34] = experiment: Antifungal activity against fluconazole-resistant Candida albicans isolate 17 isolated from AIDS patient; format: functional
Aspergillus niger [35] = experiment: Antifungal activity against Aspergillus niger ATCC 16404 at 5 ug/ml; format: functional, organism-based
Aspergillus fumigatus [36] = experiment: Antifungal activity against Aspergillus fumigatus ATCC 13073; format: functional
Summary of the method: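 Panel of 23 fungal strains assayed by the group's previously published protocol. Read-outs in μg/mL are the MIC and the MFC, the lowest concentration that kills the fungus. The highest concentration tested was 160 μg/mL, or 5 μg/mL for some agents.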

Aspergillus flavus [37] = experiment: Antifungal activity against Aspergillus flavus ATCC 204304; format: functional
Summary of the method: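 Panel of 23 fungal strains assayed by the group's previously published protocol. Read-outs in μg/mL are the MIC and the MFC, the lowest concentration that kills the fungus.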

CCCCCCC1(O)C=CC2=[N+](C)CCCN21.[I-] (centres undefined)
Activity (Aspergillus fumigatus [1]): inactive
Activity (Cryptococcus neoformans [2]): inactive
Activity (Candida albicans [3]): inactive
IC50 (Vero): > 25 µg/mL

CCCCCCCCCCCCCCCCC1(O)C=CC2=[N+](C)CCCN21.[I-] (centres undefined)
MFC (Candida albicans [4]): 2.5 µg/mL
MIC (Candida albicans [4]): 2.5 µg/mL
selectivity ratio [5]: 13
IC50 (Vero): 16 µg/mL
MFC (Aspergillus fumigatus [6]): 5 µg/mL
MIC (Aspergillus fumigatus [6]): 5 µg/mL
MFC (Cryptococcus neoformans [7]): 1.25 µg/mL
MIC (Cryptococcus neoformans [7]): 1.25 µg/mL

CCCCCCCCCCCCC1(O)C=CC2=[N+](C)CCCN21.[I-] (centres undefined)
MFC (Candida albicans [4]): 10 µg/mL
MIC (Candida albicans [4]): 7.5 µg/mL
selectivity ratio [5]: 29
IC50 (Vero): 18.3 µg/mL
MFC (Aspergillus fumigatus [6]): 10 µg/mL
MIC (Aspergillus fumigatus [6]): 5 µg/mL
MFC (Cryptococcus neoformans [7]): 0.63 µg/mL
MIC (Cryptococcus neoformans [7]): 0.63 µg/mL

OC(Cn1cncn1)(Cn1cncn1)c1ccc(F)cc1F [FLUCONAZOLE]
MFC [8]: 50 µg/mL (≈ 163 µM)
MIC [8]: 50 µg/mL (≈ 163 µM)
MIC (Candida parapsilosis [9]): 2.8 µg/mL (≈ 9.14 µM)
MIC (Candida albicans [10]): 10.4 µg/mL (≈ 33.9 µM)
Activity (Aspergillus fumigatus [11]): inactive
MIC (Candida albicans [12]): 0.94 µg/mL (≈ 3.07 µM)
Activity (Candida albicans [13]): inactive
Activity (Nakaseomyces glabratus [14]): inactive
MFC (Pichia kudriavzevii): 80 µg/mL (≈ 261 µM)
MIC (Pichia kudriavzevii): 45 µg/mL (≈ 147 µM)
MIC (Candida albicans [4]): 0.51 µg/mL (≈ 1.67 µM)
MIC (Candida albicans [15]): 0.35 µg/mL (≈ 1.14 µM)
Activity (Aspergillus flavus [16]): inactive
Activity (Aspergillus fumigatus [17]): inactive
MFC (Cryptococcus neoformans [18]): 12.5 µg/mL (≈ 40.8 µM)
MIC (Cryptococcus neoformans [18]): 3.91 µg/mL (≈ 12.8 µM)
Activity (Candida albicans [19]): inactive
MIC (Candida tropicalis [20]): 13.1 µg/mL (≈ 42.8 µM)
Activity (Aspergillus niger [21]): inactive
MIC (Candida albicans [22]): 0.2 µg/mL (≈ 0.653 µM)
Activity (Candida parapsilosis [23]): inactive
Activity (Aspergillus fumigatus [24]): inactive
MIC (Candida albicans [25]): 0.25 µg/mL (≈ 0.816 µM)
Activity (Candida tropicalis [26]): inactive
Activity (Candida albicans [27]): inactive
Activity (Candida albicans [28]): inactive
Activity (Candida albicans [29]): inactive
MIC (Nakaseomyces glabratus [30]): 45 µg/mL (≈ 147 µM)
Activity (Candida albicans [31]): inactive
Activity (Candida albicans [32]): inactive
MFC (Cryptococcus neoformans [7]): 25 µg/mL (≈ 81.6 µM)
MIC (Cryptococcus neoformans [7]): 9.38 µg/mL (≈ 30.6 µM)

CCCCCCCCCCCCCCC1(O)C=CC2=[N+](C)CCCN21.[I-] (centres undefined)
MFC (Aspergillus fumigatus [33]): 10 µg/mL
MFC (Candida albicans [34]): 2.5 µg/mL
MFC [8]: 0.63 µg/mL
MIC [8]: 0.63 µg/mL
MIC (Candida albicans [10]): 1.25 µg/mL
MFC (Candida albicans [12]): 10 µg/mL
MIC (Candida albicans [4]): 1.88 µg/mL
MFC (Cryptococcus neoformans [18]): 0.31 µg/mL
MIC (Cryptococcus neoformans [18]): 0.23 µg/mL
selectivity ratio [5]: 53
IC50 (Vero): 16.5 µg/mL
MIC (Candida albicans [25]): 1.88 µg/mL
MFC (Aspergillus fumigatus [6]): 5 µg/mL
MIC (Aspergillus fumigatus [6]): 1.88 µg/mL
MFC (Cryptococcus neoformans [7]): 0.31 µg/mL
MIC (Cryptococcus neoformans [7]): 0.31 µg/mL

C[C@@H]1[C@H](O)[C@@H](C)/C=C/C=C/C=C/C=C/C=C/C=C/C=C/[C@H](O[C@@H]2O[C@H](C)[C@@H](O)[C@H](N)[C@@H]2O)C[C@@H]2O[C@](O)(C[C@@H](O)C[C@@H](O)[C@H](O)CC[C@@H](O)C[C@@H](O)CC(=O)O[C@H]1C)C[C@H](O)[C@H]2C(=O)O [AMPHOTERICIN B]
MIC (Candida albicans [34]): 0.94 µg/mL (≈ 1.02 µM)
MFC [8]: 0.57 µg/mL (≈ 0.617 µM)
MIC [8]: 0.57 µg/mL (≈ 0.617 µM)
MIC (Candida albicans [15]): 1.88 µg/mL (≈ 2.03 µM)
MFC (Cryptococcus neoformans [18]): 0.31 µg/mL (≈ 0.335 µM)
MIC (Cryptococcus neoformans [18]): 0.16 µg/mL (≈ 0.173 µM)
IC50 (Vero): 4.7 µg/mL (≈ 5.09 µM)
Activity (Aspergillus niger [35]): inactive
MFC (Aspergillus fumigatus [36]): 10 µg/mL (≈ 10.8 µM)
MIC (Aspergillus fumigatus [36]): 1.5 µg/mL (≈ 1.62 µM)
MFC (Aspergillus flavus [37]): 5 µg/mL (≈ 5.41 µM)

CCCCCCCCCCC1(O)C=CC2=[N+](C)CCCN21.[I-] (centres undefined)
Activity (Aspergillus fumigatus [1]): inactive
MIC (Candida albicans [4]): 20 µg/mL
Activity (Candida albicans [3]): inactive
selectivity ratio [5]: 2
IC50 (Vero): 21.3 µg/mL
MFC (Cryptococcus neoformans [7]): 10 µg/mL
MIC (Cryptococcus neoformans [7]): 10 µg/mL

CCCCCCCCCCCCCCCCCCC1(O)C=CC2=[N+](C)CCCN21.[I-] (centres undefined)
Activity (Aspergillus fumigatus [1]): inactive
MFC (Candida albicans [4]): 2.5 µg/mL
MIC (Candida albicans [4]): 2.5 µg/mL
selectivity ratio [5]: 6
IC50 (Vero): 12.3 µg/mL
MIC (Aspergillus fumigatus [6]): 10 µg/mL
MFC (Cryptococcus neoformans [7]): 1.97 µg/mL
MIC (Cryptococcus neoformans [7]): 1.61 µg/mL
